According to PMC8123931 (Nature chemical biology, 2020):

Legend:
MaMTH stable bait cells = assay: Reporter cell viability; assay type: cell-based
In short: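 MaMTH stable bait cells seeded at 10,000 cells/well in 96-well plates. Next day treated across a dose range of test compound, with 0.5 μg/mL tetracycline to induce bait expression. Viability measured by CellTiter-Glo luminescence after 72 h of drug exposure.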

[1] = system: PC9 EGFR ex19del/T790M/C797S cells; assay: Western analysis of EGFR activation and downstream signalling; assay type: cell-based; conditions: for EGFR activation and signalling through ERK and AKT: 20 µM; for EGFR activation and signalling through ERK and AKT / EGFR phosphorylation/activation / phosphorylation of downstream signalling partners: 2 hours treatment; for potency towards mutant EGFR relative to EMI1: 10 µM dose; for EGFR phosphorylation/activation: compared with PC9 ex19del cells; for phosphorylation of downstream signalling partners: triple mutant cells
[2] = system: PC9 EGFR ex19del/T790M/C797S cells; assay: Microtubule imaging; assay type: cell-based
EGFR L858R/T790M/C797S [3] = biological target: T1, EGFR L858R/T790M/C797S (Homo sapiens, UniProt P00533, C797S/L858R/T790M); assay: MaMTH-DS assay and screen, EGFR L858R/T790M/C797S bait with Shc1 prey; assay type: cell-based
AXL = biological target: T2, AXL (Homo sapiens, UniProt P30530); assay: MaMTH-DS assay, AXL bait with Shc1 prey; assay type: cell-based; conditions: dose response
T2 sequence (P30530 26-894): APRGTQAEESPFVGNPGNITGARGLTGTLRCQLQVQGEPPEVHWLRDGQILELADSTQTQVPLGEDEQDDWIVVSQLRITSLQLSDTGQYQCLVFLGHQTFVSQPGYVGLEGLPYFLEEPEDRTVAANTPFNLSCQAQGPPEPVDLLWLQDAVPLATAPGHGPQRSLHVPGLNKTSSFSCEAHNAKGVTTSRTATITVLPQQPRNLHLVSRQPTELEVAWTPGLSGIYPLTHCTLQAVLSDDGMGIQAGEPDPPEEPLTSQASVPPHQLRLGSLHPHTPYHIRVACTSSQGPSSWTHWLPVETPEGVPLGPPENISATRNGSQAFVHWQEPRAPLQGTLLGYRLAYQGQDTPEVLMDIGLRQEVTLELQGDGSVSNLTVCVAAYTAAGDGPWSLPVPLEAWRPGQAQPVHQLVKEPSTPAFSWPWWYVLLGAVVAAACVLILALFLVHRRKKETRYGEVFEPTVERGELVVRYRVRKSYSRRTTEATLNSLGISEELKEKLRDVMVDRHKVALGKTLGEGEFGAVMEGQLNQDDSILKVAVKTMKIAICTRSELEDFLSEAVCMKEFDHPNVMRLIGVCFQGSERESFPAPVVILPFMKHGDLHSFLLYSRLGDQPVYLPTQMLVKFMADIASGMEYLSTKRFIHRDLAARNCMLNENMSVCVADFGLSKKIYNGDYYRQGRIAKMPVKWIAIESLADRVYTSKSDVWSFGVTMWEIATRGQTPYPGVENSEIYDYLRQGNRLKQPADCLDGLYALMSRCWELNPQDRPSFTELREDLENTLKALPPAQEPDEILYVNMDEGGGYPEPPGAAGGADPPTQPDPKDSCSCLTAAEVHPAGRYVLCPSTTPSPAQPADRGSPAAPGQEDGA

[4] = system: RTK bait (MET, FGFR4, AXL, ALK, EGFR); conditions: for bait expression: EGFR WT and mutant baits
wild-type EGFR = wild-type EGFR (Homo sapiens, UniProt P00533); assay: In vitro kinase assay, recombinant kinase domain; assay type: biochemical; conditions: 100 µM ATP
EGFR L858R/T790M/C797S [5] = biological target: T1, EGFR L858R/T790M/C797S; assay: In vitro kinase assay, recombinant kinase domain; assay type: biochemical; conditions: 100 µM ATP
EGFR ex19del/T790M/C797S = EGFR ex19del/T790M/C797S (Homo sapiens, UniProt P00533, C797S/DEL746-750/T790M); assay: In vitro kinase assay, recombinant kinase domain; assay type: biochemical; conditions: 100 µM ATP
EGFR L858R = EGFR L858R (Homo sapiens, UniProt P00533, L858R); assay: In vitro kinase assay, recombinant EGFR single mutant; assay type: biochemical; conditions: compared with triple mutants
EGFR ex19del = assay: as above; assay type: biochemical; conditions: compared with triple mutants
EGFR ex19del/T790M = EGFR ex19del/T790M (Homo sapiens, UniProt P00533, DEL746-750/T790M); assay: In vitro kinase assay, recombinant EGFR double mutant; assay type: biochemical
EGFR L858R/T790M = EGFR L858R/T790M (Homo sapiens, UniProt P00533, L858R/T790M); assay: as above; assay type: biochemical
[6] = system: PC9 EGFR ex19del/T790M/C797S cells; assay: Caspase 3 and 7 assay; assay type: cell-based; conditions: 72 hours of drug treatment
A549 EGFR WT cells = assay: Caspase 3 and 7 assay; assay type: cell-based; conditions: 72 hours of drug treatment
In short: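 A549 cells were plated in 384-well plates at 5,000 cells per well and exposed to test compound for 72 h. Caspase 3 and 7 activity was then read by luminescence using the Caspase-Glo 3/7 reagent.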

[7] = system: PC9 EGFR ex19del/T790M/C797S organoids; assay: Organoid viability assay; assay type: cell-based
[8] = system: HEK293 EGFR L858R/T790M/C797S cells; assay: EGFR localization and endosomal trafficking; assay type: cell-based
HEK293 EGFR WT cells = assay: EGFR localization and endosomal trafficking; assay type: cell-based; conditions: 1 µM compound, 30 minutes EGF
[9] = system: HEK293 EGFR L858R/T790M/C797S cells; assay: Cell surface biotinylation assay; assay type: cell-based; conditions: 5 µM compound, 2 hours

## C=CC(=O)Nc1cccc(C)c1Nc1ncc2cc(-c3c(Cl)c(OC)cc(OC)c3Cl)ccc2n1 [BLU9931]
MaMTH stable bait cells; FGFR4 bait cells
  reporter cell viability: no effect on reporter cell viability

## COc1cc2c(c(OC)c1OC)-c1ccc(OC)c(=O)cc1[C@@H](NC(C)=O)CC2 [Colchicine]
[1]
  EGFR activation and signalling through ERK and AKT: not evident

## CC(=O)O[C@@]12CO[C@@H]1C[C@H](O)[C@@]1(C)C(=O)[C@H](O)C3=C(C)[C@@H](OC(=O)[C@H](O)[C@@H](NC(=O)OC(C)(C)C)c4ccccc4)C[C@@](O)([C@@H](OC(=O)c4ccccc4)[C@H]21)C3(C)C [Docetaxel]
[1]
  EGFR activation and signalling through ERK and AKT: not evident

## CCN(CC)c1ccc2cc(-c3nc4cc(C)ccc4o3)c(=O)oc2c1 [EMI48]
[1]
  potency towards mutant EGFR relative to EMI1: greater potency towards mutant EGFR than EMI1
[2]
  interphase microtubules and spindle formation: did not affect interphase microtubules, nor have an effect on spindle formation

## CCN(CC)c1cc2oc(=O)c(-c3nc4ccccc4o3)cc2cc1C [EMI56]
[1]
  potency towards mutant EGFR relative to EMI1: greater potency towards mutant EGFR than EMI1
[2]
  interphase microtubules and spindle formation: did not affect interphase microtubules, nor have an effect on spindle formation

## COC(=O)Nc1nc2ccc(C(=O)c3cccs3)cc2[nH]1 [Nocodazole]
[1]
  EGFR activation and signalling through ERK and AKT: not evident

## COc1cc(OC)c(/C=C/S(=O)(=O)Cc2ccc(OC)c(NCC(=O)O)c2)c(OC)c1 [Rigosertib]
[1]
  EGFR activation and signalling through ERK and AKT: not evident

## CC1(COc2ccc3c(c2)ncn3-c2ccc3cccc(N4CCC(N)CC4)c3n2)COC1 [crenolanib]
EGFR L858R/T790M/C797S [3]
  interaction of Shc1 with EGFR L858R/T790M/C797S (in words): none were found to target the EGFR C797S triple mutant

## C[C@@H](Oc1cc(-c2cnn(C3CCNCC3)c2)cnc1N)c1c(Cl)ccc(F)c1Cl [crizotinib]
MaMTH stable bait cells; MET bait cells
  reporter cell viability: not due to a loss in cell viability

## C#Cc1cccc(Nc2ncnc3cc(OCCOC)c(OCCOC)cc23)c1 [erlotinib]
AXL
  AXL activity (interaction with Shc1): not erlotinib control
MaMTH stable bait cells; EGFR WT and mutant bait cells
  reporter cell viability: not due to a reduction in reporter cell viability
[4]
  bait expression: no effect of TKIs on bait expression

## COc1cc2c(Oc3ccc(NC(=O)C4(C(=O)Nc5ccc(F)cc5)CC4)cc3F)ccnc2cc1OCCCN1CCOCC1 [foretinib]
AXL
  AXL activity (interaction with Shc1): strongly reduced, in a dose-dependent manner
MaMTH stable bait cells; AXL bait cells
  reporter cell viability: cell viability was unaffected
[4]; AXL bait
  bait expression level: not altered by compound

## CCc1nc(C(N)=O)c(Nc2ccc(N3CCC(N4CCN(C)CC4)CC3)c(OC)c2)nc1NC1CCOCC1 [gilteritinib]
EGFR L858R/T790M/C797S [3]
  interaction of Shc1 with EGFR L858R/T790M/C797S (in words): potent and highly specific inhibitor of the EGFR triple mutant
wild-type EGFR
  activity towards triple mutants compared with WT EGFR: significantly more potent activity towards the mutants than WT EGFR
EGFR L858R/T790M/C797S [5]
  IC50 values, inhibition of kinase domain (in words): low nanomolar range
EGFR ex19del/T790M/C797S
  IC50 values, inhibition of kinase domain (in words): low nanomolar range
EGFR L858R
  activity against single mutant: less effective
EGFR ex19del
  activity against single mutant: less effective
EGFR ex19del/T790M
  activity against double mutant: moderate to strong activity
EGFR L858R/T790M
  activity against double mutant: moderate to strong activity
[6]
  caspase 3/7 activity: induced caspase 3 and 7 activity
A549 EGFR WT cells
  caspase 3/7 activity: not in A549 epithelial cells carrying EGFR WT
[1]
  EGFR phosphorylation/activation: reduced EGFR phosphorylation/activation in PC9 ex19del/T790M/C797S triple mutant cells more strongly
  phosphorylation of downstream signalling partners: more potently reducing pAKT levels
[7]
  organoid viability / growth: potently affected the growth of PC9 triple mutant organoids

## CO[C@@H]1[C@H](N(C)C(=O)c2ccccc2)C[C@H]2O[C@]1(C)n1c3ccccc3c3c4c(c5c6ccccc6n2c5c31)C(=O)NC4 [midostaurin]
EGFR L858R/T790M/C797S [3]
  interaction of Shc1 with EGFR L858R/T790M/C797S (in words): robust, dose-dependent inhibition
wild-type EGFR
  activity towards triple mutants compared with WT EGFR: significantly more potent activity towards the mutants than WT EGFR
EGFR L858R
  activity against single mutant: less effective
EGFR ex19del
  activity against single mutant: less effective
EGFR ex19del/T790M
  activity against double mutant: moderate to strong activity
EGFR L858R/T790M
  activity against double mutant: moderate to strong activity
[6]
  caspase 3/7 activity: induced caspase 3 and 7 activity
A549 EGFR WT cells
  caspase 3/7 activity: not in A549 epithelial cells carrying EGFR WT
[1]
  EGFR phosphorylation/activation: reduced EGFR phosphorylation/activation in PC9 ex19del/T790M/C797S triple mutant cells more strongly
  phosphorylation of downstream signalling partners: more potently reducing pAKT and pERK levels
[7]
  organoid viability / growth: potently affected the growth of PC9 triple mutant organoids
[8]; 1 µM compound, 30 minutes EGF
  EGF accumulation in EEA1-positive early endosomes: significantly reduced EGF accumulation in EEA1-positive early endosomes
  overall amount of EGFR pY1068 localized to EEA1-positive endosomes: significantly reduced the overall amount of EGFR pY1068 localized to EEA1-positive endosomes
[8]; 30 min EGF
  average amount of activated EGFR per endosome: reduced the amount of activated EGFR per endosome
  number of early endosomes carrying activated EGFR: had no effect on total endosome number
HEK293 EGFR WT cells
  EGF accumulation in EEA1-positive early endosomes: A similar effect was observed for EGFR WT cells but to a lesser degree
  overall amount of EGFR pY1068 localized to EEA1-positive endosomes: not in EGFR WT
[9]
  surface levels of EGFR: not observed

## C=CC(=O)Nc1cc(Nc2nccc(-c3cn(C)c4ccccc34)n2)c(OC)cc1N(C)CCN(C)C [osimertinib]
MaMTH stable bait cells; EGFR WT and mutant bait cells
  reporter cell viability: not due to a reduction in reporter cell viability
[7]
  organoid viability / growth: has no effect
[8]; 1 µM compound, 30 minutes EGF
  EGF accumulation in EEA1-positive early endosomes: had no effect
[9]
  surface levels of EGFR: not observed
[4]
  bait expression: no effect of TKIs on bait expression

## CC(C)(C)c1cc(NC(=O)Nc2ccc(-c3cn4c(n3)sc3cc(OCCN5CCOCC5)ccc34)cc2)no1 [quizartinib]
EGFR L858R/T790M/C797S [3]
  interaction of Shc1 with EGFR L858R/T790M/C797S (in words): none were found to target the EGFR C797S triple mutant
